Source: ChEMBL document CHEMBL3407466, “Discovery of an oral respiratory syncytial virus (RSV) fusion inhibitor (GS-5806) and clinical proof of concept in a human RSV challenge study” (J Med Chem, 2015)

What was measured:
[1] = Lipophilicity, log D of the compound by chromatography; format: physicochemical
[2] = Oral bioavailability in Sprague-Dawley rat at 4 mg/kg; format: ADME, organism-based; details: in vivo
In short: (§1)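 IV parameters were taken from a 1 mg/kg dose given as a 30 min infusion.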

[3] = Clearance in Sprague-Dawley rat at 1 mg/kg, iv administered as infusion over 30 mins; format: ADME, organism-based; parameters: dose 1 mg/kg, route intravenous; details: in vivo; in short: as §1
[4] = Clearance in beagle dog at 1 mg/kg, iv administered as infusion over 30 mins; format: ADME, organism-based, Canis lupus familiaris; parameters: dose 1 mg/kg, route intravenous; details: in vivo
[5] = Clearance in cynomolgus monkey at 1 mg/kg, iv administered as infusion over 30 mins; format: ADME, organism-based, Macaca fascicularis; parameters: dose 1 mg/kg, route intravenous; details: in vivo
[6] = Volume of distribution at steady state in Sprague-Dawley rat; format: ADME, organism-based; details: in vivo, read-out: Vdss
[7] = Volume of distribution at steady state in beagle dog; format: ADME, organism-based, Canis lupus familiaris; details: in vivo, read-out: Vdss
[8] = Volume of distribution at steady state in cynomolgus monkey; format: ADME, organism-based, Macaca fascicularis; details: in vivo, read-out: Vdss
[9] = Terminal half life in po dosed Sprague-Dawley rat; format: ADME, organism-based; details: in vivo, read-out: beta t1/2 (converted)
[10] = Terminal half life in po dosed beagle dog; format: ADME, organism-based, Canis lupus familiaris; details: in vivo, read-out: beta t1/2 (converted)
[11] = Terminal half life in po dosed cynomolgus monkey; format: ADME, organism-based, Macaca fascicularis; details: in vivo, read-out: beta t1/2 (converted)
[12] = Terminal half life in po dosed human; format: ADME, organism-based; details: in vivo, read-out: beta t1/2 (converted)
[13] = Oral bioavailability in beagle dog at 4 mg/kg; format: ADME, organism-based, Canis lupus familiaris; details: in vivo
[14] = Oral bioavailability in cynomolgus monkey at 4 mg/kg; format: ADME, organism-based, Macaca fascicularis; details: in vivo
[15] = Ratio of AUC (0 to 12 hrs) in lung to AUC (0 to 12 hrs) in plasma of Sprague-Dawley rat at 1 mg/kg, iv; format: ADME, organism-based; parameters: dose 1 mg/kg, route intravenous
[16] = Ratio of AUC (0 to 12 hrs) in epithelial lining fluid to AUC (0 to 12 hrs) in plasma of Sprague-Dawley rat at 1 mg/kg, iv; format: ADME, organism-based; parameters: dose 1 mg/kg, route intravenous
[17] = test system: Lung; assay: Drug uptake in lung tissue of Sprague-Dawley rat at 1 mg/kg, iv relative to plasma level; format: ADME, organism-based; parameters: dose 1 mg/kg, route intravenous; details: in vivo
[18] = test system: Plasma; assay: Drug uptake in epithelial lining fluid of Sprague-Dawley rat at 1 mg/kg, iv relative to plasma level; format: ADME, organism-based; parameters: dose 1 mg/kg, route intravenous; details: in vivo
[19] = Drug uptake in bovine lung relative to plasma level; format: ADME, Bos taurus; details: cattle
[20] = test system: Plasma; assay: Drug uptake in dog lung relative to plasma level; format: ADME, Canis lupus familiaris

| SMILES | chromatographic logD [1] | other results |
| --- | --- | --- |
| Cc1[nH]c2cc([C@@H]3CCCCN3C(=O)c3cc(Cl)ccc3NS(C)(=O)=O)nn2c(=O)c1C | 1.9 |  |
| Cc1[nH]c2cc([C@@H]3CCCCN3C(=O)c3ccccc3NS(C)(=O)=O)nn2c(=O)c1C | 1.3 | bioavailability [2]: 1.5% |
| Cc1[nH]c2cc([C@@H]3CCCCN3C(=O)c3ccccc3)nn2c(=O)c1C | 1.4 |  |
| Cc1[nH]c2cc([C@@H]3CCCCN3C(=O)c3ccccc3O)nn2c(=O)c1C | 1.1 |  |
| Cc1[nH]c2cc([C@@H]3CCCCN3C(=O)c3ccccc3N)nn2c(=O)c1C | 1.4 |  |
| CC(=O)Nc1ccccc1C(=O)N1CCCC[C@H]1c1cc2[nH]c(C)c(C)c(=O)n2n1 | 0.88 |  |
| COC(=O)Nc1ccccc1C(=O)N1CCCC[C@H]1c1cc2[nH]c(C)c(C)c(=O)n2n1 | 1.3 |  |
| Cc1[nH]c2cc([C@@H]3CCCCN3C(=O)c3ccccc3NS(=O)(=O)C3CC3)nn2c(=O)c1C | 1.6 |  |
| Cc1[nH]c2cc([C@@H]3CCCCN3C(=O)c3ccccc3N(C)S(C)(=O)=O)nn2c(=O)c1C | 1.1 |  |
| Cc1[nH]c2cc([C@@H]3CCCCN3C(=O)c3cccc(F)c3NS(C)(=O)=O)nn2c(=O)c1C | 1.3 |  |
| Cc1[nH]c2cc([C@@H]3CCCCN3C(=O)c3ccc(F)cc3NS(C)(=O)=O)nn2c(=O)c1C | 1.5 |  |
| Cc1[nH]c2cc([C@@H]3CCCCN3C(=O)c3cc(F)ccc3NS(C)(=O)=O)nn2c(=O)c1C | 1.4 |  |
| Cc1ccc(NS(C)(=O)=O)c(C(=O)N2CCCC[C@H]2c2cc3[nH]c(C)c(C)c(=O)n3n2)c1 | 1.7 |  |
| Cc1[nH]c2cc([C@@H]3CCCCN3C(=O)c3cc(C(F)(F)F)ccc3NS(C)(=O)=O)nn2c(=O)c1C | 1.9 |  |
| Cc1[nH]c2cc([C@@H]3CCCCN3C(=O)c3cc(Br)ccc3NS(C)(=O)=O)nn2c(=O)c1C | 2 |  |
| Cc1[nH]c2cc([C@@H]3CCCCN3C(=O)c3cc(-c4ccccc4)ccc3NS(C)(=O)=O)nn2c(=O)c1C | 2.6 |  |
| Cc1[nH]c2cc([C@@H]3CCCCN3C(=O)c3c(Cl)cccc3NS(C)(=O)=O)nn2c(=O)c1C | 1.8 |  |
| Cc1cn2nc([C@@H]3CCCCN3C(=O)c3ccccc3NS(C)(=O)=O)cc2nc1C | 3 | bioavailability [2]: 18% |
| Cc1nc2cc([C@@H]3CCCCN3C(=O)c3ccccc3NS(C)(=O)=O)nn2c(C)c1C | 2.7 |  |
| CNc1c(C)c(C)nc2cc([C@@H]3CCCCN3C(=O)c3ccccc3NS(C)(=O)=O)nn12 | 2.6 |  |

| SMILES | chromatographic logD [1] | other results |
| --- | --- | --- |
| Cc1ccc(NS(C)(=O)=O)c(C(=O)N2CCCC[C@H]2c2cc3nc(C)c(C)cn3n2)c1 | 3.1 | bioavailability [2]: 86% |
| Cc1ccc(NS(C)(=O)=O)c(C(=O)N2CCCC[C@H]2c2cc3nc(C)c(C)c(C)n3n2)c1 | 3.1 | bioavailability [2]: 26% |
| CNc1c(C)c(C)nc2cc([C@@H]3CCCCN3C(=O)c3cc(C)ccc3NS(C)(=O)=O)nn12 | 2.8 |  |
| Cc1ccc(NS(C)(=O)=O)c(C(=O)N2CCCC[C@H]2c2cc3nc(C)cc(C)n3n2)c1 | 2.7 |  |
| Cc1ccc(NS(C)(=O)=O)c(C(=O)N2CCCC[C@H]2c2cc3nc(C4CC4)cc(C)n3n2)c1 | 3.5 | bioavailability [2]: 42% |
| Cc1ccc(NS(C)(=O)=O)c(C(=O)N2CCCC[C@H]2c2cc3nc(C4CC4)c(C)cn3n2)c1 | 4.1 |  |
| Cc1ccc(NS(C)(=O)=O)c(C(=O)N2CCCC[C@H]2c2cc3nc(C4CC4)ccn3n2)c1 | 3.7 |  |
| Cc1cn2nc([C@@H]3CCCCN3C(=O)c3cc(Cl)ccc3NS(C)(=O)=O)cc2nc1N1CCC1 | 3.8 |  |
| Cc1cn2nc([C@@H]3CCCCN3C(=O)c3cc(Cl)ccc3NS(C)(=O)=O)cc2nc1N1CC(F)C1 | 3.7 |  |
| Cc1cn2nc([C@@H]3CCCCN3C(=O)c3cc(Cl)ccc3NS(C)(=O)=O)cc2nc1N1CC(C#N)C1 | 3.3 |  |
| Cc1cn2nc([C@@H]3CCCCN3C(=O)c3cc(Cl)ccc3NS(C)(=O)=O)cc2nc1N1CC(O)C1 | 2.7 | bioavailability [2]: 42% |
| Cc1cn2nc([C@@H]3CCCCN3C(=O)c3cc(Cl)ccc3NS(C)(=O)=O)cc2nc1N1CC(N)C1 | 2.1 | bioavailability [2]: 67% |
| Cc1cn2nc([C@@H]3CCCCN3C(=O)c3cc(Cl)ccc3NS(C)(=O)=O)cc2nc1N1CCCC1 | 4.4 |  |
| Cc1cn2nc([C@@H]3CCCCN3C(=O)c3cc(Cl)ccc3NS(C)(=O)=O)cc2nc1N1CCC(F)(F)C1 | 4.2 |  |
| Cc1cn2nc([C@@H]3CCCCN3C(=O)c3cc(Cl)ccc3NS(C)(=O)=O)cc2nc1N1CC[C@@H](C#N)C1 | 3.7 |  |
| Cc1cn2nc([C@@H]3CCCCN3C(=O)c3cc(Cl)ccc3NS(C)(=O)=O)cc2nc1N1CC[C@H](C#N)C1 | 3.6 |  |
| Cc1cn2nc([C@@H]3CCCCN3C(=O)c3cc(Cl)ccc3NS(C)(=O)=O)cc2nc1N1CC[C@@H](O)C1 | 2.8 | bioavailability [2]: 71% |
| Cc1cn2nc([C@@H]3CCCCN3C(=O)c3cc(Cl)ccc3NS(C)(=O)=O)cc2nc1N1CC[C@H](O)C1 | 2.9 |  |
| Cc1cn2nc([C@@H]3CCCCN3C(=O)c3cc(Cl)ccc3NS(C)(=O)=O)cc2nc1N1CC[C@@H](N)C1 | 2 |  |
| Cc1cn2nc([C@@H]3CCCCN3C(=O)c3cc(Cl)ccc3NS(C)(=O)=O)cc2nc1N1CC[C@H](N)C1 [PRESATOVIR] | 2 | bioavailability [2]: 46%; clearance [3]: 32.2 mL/min/kg; clearance [4]: 3.83 mL/min/kg; clearance [5]: 6 mL/min/kg; Vd [6]: 9.75 L/kg; Vd [7]: 2.91 L/kg; Vd [8]: 4.95 L/kg; half-life [9]: 3.4 h; half-life [10]: 8.9 h; half-life [11]: 10 h; half-life [12]: 35 h; bioavailability [13]: 130%; bioavailability [14]: 60%; Kp [15]: 26; Kp [16]: 10; Drug uptake [17]: Not Active; Drug uptake [18]: Not Active; Drug uptake [19]: Active; Drug uptake [20]: Active |
